Columns and labels:
[1] = molecular target: T1, Polyunsaturated fatty acid lipoxygenase ALOX12 (Homo sapiens) (UniProt P18054); experiment: Modulation of 12-LO-mediated 14-HDHA level in human M2 macrophages derived from IL4-polarized human monocyte derived macrophages at 3 uM preincubated for 15 mins followed by Escherichia coli (O6:K2:H1) challenge for 90 mins by LC-MS/MS analysis
T1 sequence (whole entry): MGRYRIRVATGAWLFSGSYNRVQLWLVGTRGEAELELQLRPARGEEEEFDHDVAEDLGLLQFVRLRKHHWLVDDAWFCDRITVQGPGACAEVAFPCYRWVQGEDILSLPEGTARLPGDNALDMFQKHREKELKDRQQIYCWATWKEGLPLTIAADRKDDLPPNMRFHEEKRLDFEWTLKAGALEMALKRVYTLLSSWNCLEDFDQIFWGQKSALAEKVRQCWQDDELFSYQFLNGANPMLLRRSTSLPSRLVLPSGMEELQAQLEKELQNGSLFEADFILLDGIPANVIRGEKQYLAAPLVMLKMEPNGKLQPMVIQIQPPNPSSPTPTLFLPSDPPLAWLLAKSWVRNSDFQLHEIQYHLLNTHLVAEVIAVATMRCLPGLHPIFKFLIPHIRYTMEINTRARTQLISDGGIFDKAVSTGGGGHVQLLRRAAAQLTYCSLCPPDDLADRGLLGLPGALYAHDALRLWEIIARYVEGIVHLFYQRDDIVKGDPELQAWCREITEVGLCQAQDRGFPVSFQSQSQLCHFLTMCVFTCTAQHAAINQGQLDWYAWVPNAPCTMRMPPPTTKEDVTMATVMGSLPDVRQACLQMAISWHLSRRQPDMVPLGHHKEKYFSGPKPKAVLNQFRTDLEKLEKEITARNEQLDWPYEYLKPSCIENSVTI
Method in brief: (§1)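 Monocytes differentiated 6 days with M-CSF (20 ng/ml), then polarized 48 h with IL-4 20 ng/ml (M2). Cells (2 × 10^6) in PBS/1 mM CaCl2 pre-incubated 15 min at 37 °C with 3 µM compound or 0.1% DMSO, then challenged with E. coli O6:K2:H1 (1:50) for 90 min. Lipid mediators extracted by SPE with deuterated internal standards and quantified by UPLC-MS/MS as % of vehicle.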

[2] = molecular target: T2, Cyclooxygenase (Homo sapiens, UniProt P35354+P23219); experiment: Modulation of COX1/2-mediated TXB2 level in human M1 macrophages derived from LPS/IFNgamma-polarized human monocyte derived macrophages at 3 uM preincubated for 15 mins followed by Escherichia coli (O6:K2:H1) challenge for 90 mins by LC-MS/MS analysis; type: protein assay; settings: 1.5 h
Method in brief: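 Monocytes differentiated 6 days with GM-CSF (20 ng/ml) in RPMI/10% FCS, then polarized 48 h with LPS 100 ng/ml plus IFN-γ 20 ng/ml (M1). Cells (2 × 10^6) in PBS with 1 mM CaCl2 pre-incubated 15 min at 37 °C with 3 µM compound or 0.1% DMSO, then E. coli O6:K2:H1 (1:50) for 90 min. Methanol with deuterated standards added; SPE; UPLC-MS/MS; expressed as % of vehicle.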

[3] = molecular target: T2, Cyclooxygenase; experiment: Modulation of COX1/2-mediated 11-HEPE level in human M2 macrophages derived from IL4-polarized human monocyte derived macrophages at 3 uM preincubated for 15 mins followed by Escherichia coli (O6:K2:H1) challenge for 90 mins by LC-MS/MS analysis; type: ADME; settings: 1.5 h; method in brief: as §1
[4] = molecular target: T3, Prostaglandin E synthase (Homo sapiens, UniProt O14684); experiment: Inhibition of mPGES-1 isolated from microsomes of interleukin-1 beta-stimulated human A549 cells using PGH2 as substrate preincubated for 15 mins followed by substrate addition measured after 1 min by RP-HPLC analysis
T3 sequence (O14684 whole entry): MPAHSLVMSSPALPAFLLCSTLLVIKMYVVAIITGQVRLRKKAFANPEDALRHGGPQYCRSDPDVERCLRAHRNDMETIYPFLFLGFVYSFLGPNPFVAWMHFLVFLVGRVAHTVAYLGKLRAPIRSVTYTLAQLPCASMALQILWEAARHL
Method in brief: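 Microsomes from A549 cells treated with IL-1β (1 ng/ml, 72 h), diluted in 0.1 M potassium phosphate pH 7.4 with 2.5 mM glutathione. Pre-incubated 15 min with compound or DMSO, then 20 µM PGH2 (final) for 1 min at 4 °C. IC50 from 4-5 concentrations.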

[5] = molecular target: T1, Polyunsaturated fatty acid lipoxygenase ALOX12 (Homo sapiens); experiment: Modulation of 12-LO-mediated 12-HEPE level in human M2 macrophages derived from IL4-polarized human monocyte derived macrophages at 3 uM preincubated for 15 mins followed by Escherichia coli (O6:K2:H1) challenge for 90 mins by LC-MS/MS analysis; method in brief: as §1
[6] = molecular target: T4, Polyunsaturated fatty acid 5-lipoxygenase (Homo sapiens, UniProt P09917); experiment: Inhibition of recombinant human 5-LO expressed in Escherichia coli BL21 (DE3) using arachidonic acid as substrate preincubated for 10 mins followed by CaCl2 and substrate addition measured after 10 mins by RP-HPLC analysis
T4 sequence (P09917 whole entry): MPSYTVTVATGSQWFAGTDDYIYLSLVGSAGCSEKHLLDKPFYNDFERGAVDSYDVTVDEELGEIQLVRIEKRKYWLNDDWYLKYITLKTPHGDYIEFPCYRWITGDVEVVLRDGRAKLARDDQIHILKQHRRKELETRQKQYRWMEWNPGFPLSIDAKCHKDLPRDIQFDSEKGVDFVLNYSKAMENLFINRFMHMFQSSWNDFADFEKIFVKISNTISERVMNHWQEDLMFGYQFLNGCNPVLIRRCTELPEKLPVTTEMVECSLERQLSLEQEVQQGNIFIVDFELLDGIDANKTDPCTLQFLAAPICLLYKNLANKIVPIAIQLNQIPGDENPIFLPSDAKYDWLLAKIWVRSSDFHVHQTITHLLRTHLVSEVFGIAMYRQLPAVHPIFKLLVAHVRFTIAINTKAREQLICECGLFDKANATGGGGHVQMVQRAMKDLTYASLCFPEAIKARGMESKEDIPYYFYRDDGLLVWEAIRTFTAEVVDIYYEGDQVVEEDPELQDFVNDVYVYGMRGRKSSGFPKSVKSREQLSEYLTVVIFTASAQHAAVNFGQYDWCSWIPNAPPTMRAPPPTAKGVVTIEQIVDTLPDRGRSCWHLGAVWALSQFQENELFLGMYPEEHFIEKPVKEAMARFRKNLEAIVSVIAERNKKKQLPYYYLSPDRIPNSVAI
Method in brief: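 Human recombinant 5-LO from E. coli BL21(DE3), ATP-agarose semi-purified (0.5 µg/ml), pre-incubated with compound or 0.1% DMSO at 4 °C. It was pre-warmed 30 s at 37 °C, then started with 2 mM CaCl2 plus 20 µM AA. Stopped after 10 min with ice-cold methanol; products by RP-HPLC. Residual activity at 10 µM; IC50 from 4-5 concentrations; n=3-4.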

## O=C(O)c1ccc(N(Cc2cccc(OCc3ccccc3)c2)S(=O)(=O)c2ccc(-c3ccccc3)cc2)cc1
[1]
  Activity: 125%
[2]
  Activity: 92%
[3]
  Activity: 107%
[4]
  IC50: 700 nM
[5]
  Activity: 140%
[6]
  IC50: 2300 nM

Reference: ChEMBL document CHEMBL4270576, “Discovery of a benzenesulfonamide-based dual inhibitor of microsomal prostaglandin E2 synthase-1 and 5-lipoxygenase that favorably modulates lipid mediator biosynthesis in inflammation” (Eur J Med Chem, 2018)
